Activity calls are given as the source filed them. No cut-off for these calls is given here.
Legend:
Sindbis virus = experiment: Antiviral activity against Sindbis virus infected in african green monkey Vero cells assessed as inhibition of virus-induced cytopathicity; type: functional, organism-based
Summary of the method: (§1)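 Cells were infected with 100 CCID50 of virus for 2 h, then residual virus was removed. Medium with graded compound concentrations was added and cultures were kept 3 days at 37 °C. Cytopathogenicity was scored microscopically. EC50 is the concentration reducing virus-induced cytopathogenicity by 50%.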

Human alphaherpesvirus 1 = experiment: Antiviral activity against Herpes simplex virus 1 infected in HEL cells assessed as inhibition of virus-induced cytopathicity; type: functional, organism-based
[1] = system: Human immunodeficiency virus 1; experiment: Antiviral activity against HIV1 3B infected in human CEM cells assessed as inhibition of virus-induced cytopathicity; type: functional, organism-based; conditions: CCRF-CEM
CCRF-CEM = experiment: Cytostatic activity against human CEM cells after 72 hrs by MTT assay; type: functional, cell-based
Human alphaherpesvirus 3 = experiment: Antiviral activity against Varicella-Zoster virus infected in HEL cells assessed as inhibition of virus-induced cytopathicity; type: functional, organism-based
MCF7 = experiment: Cytostatic activity against human MCF7 cells after 72 hrs by MTT assay; type: functional, cell-based; conditions: MCF7, 72 h
Summary of the method: (§2)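 Monolayer cells were grown in DMEM with 10% FBS, 2 mM L-glutamine, penicillin and streptomycin at 37 °C under 5% CO2. They were seeded on day 0 at 1 × 10⁴ to 3 × 10⁴ cells/ml and exposed to five 10-fold dilutions (10⁻⁸ to 10⁻⁴ M) for 72 h, with a solvent control. Read-out was MTT. Quadruplicates in three experiments (WI 38: one experiment). IC50 by linear regression of percentage-of-growth.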

Punta Toro virus = experiment: Antiviral activity against Punta Toro virus infected in african green monkey Vero cells assessed as inhibition of virus-induced cytopathicity; type: functional, organism-based; summary of the method: as §1
Cytomegalovirus = experiment: Antiviral activity against Cytomegalovirus infected in HEL cells assessed as inhibition of virus-induced cytopathicity; type: functional, organism-based
Summary of the method: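 Confluent HEL fibroblasts were infected with CMV strains Davis and AD-169 at 100 PFU per well for 2 h, then virus was removed. Graded concentrations were added in duplicate and cultures kept 7 days at 37 °C. Cytopathogenicity was scored microscopically after ethanol fixation and Giemsa staining. EC50 is the 50% reduction.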

Human alphaherpesvirus 2 = experiment: Antiviral activity against Herpes simplex virus 2 infected in HEL cells assessed as inhibition of virus-induced cytopathicity; type: functional, organism-based
Vaccinia virus = experiment: Antiviral activity against Vaccinia virus infected in HEL cells assessed as inhibition of virus-induced cytopathicity; type: functional, organism-based; conditions: Orthopoxvirus vaccinia
Summary of the method: (§3)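 Cell cultures were exposed for 2 h to 100 CCID50 of virus, and residual virus was then removed. Infected cells were further incubated with medium containing varying compound concentrations for 3 days at 37 °C. Virus-induced cytopathogenicity was scored microscopically. EC50 is the concentration giving a 50% reduction of cytopathogenicity.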

MIA PaCa-2 = experiment: Cytostatic activity against human MIAPaCa2 cells after 72 hrs by MTT assay; type: functional, cell-based; conditions: MIA PaCa-2, 72 h; summary of the method: as §2
[2] = system: Mammalian orthoreovirus 1; experiment: Antiviral activity against Reovirus 1 infected in african green monkey Vero cells assessed as inhibition of virus-induced cytopathicity; type: functional, organism-based; summary of the method: as §1
[3] = system: Vesicular stomatitis virus; experiment: Antiviral activity against Vesicular stomatitis virus infected in human HeLa cells assessed as inhibition of virus-induced cytopathicity; type: functional, organism-based; summary of the method: as §3
HeLa = experiment: Cytostatic activity against human HeLa cells after 72 hrs by MTT assay; type: functional, cell-based; summary of the method: as §2
[4] = system: Vesicular stomatitis virus; experiment: Antiviral activity against Vesicular stomatitis virus infected in HEL cells assessed as inhibition of virus-induced cytopathicity; type: functional, organism-based; summary of the method: as §3
[5] = system: Respiratory syncytial virus; experiment: Antiviral activity against Respiratory syncytial virus infected in human HeLa cells assessed as inhibition of virus-induced cytopathicity; type: functional, organism-based; summary of the method: as §1
NCI-H460 = experiment: Cytostatic activity against human H460 cells after 72 hrs by MTT assay; type: functional, cell-based; conditions: NCI-H460, 72 h; summary of the method: as §2
Coxsackievirus B4 [6] = experiment: Antiviral activity against Coxsackievirus B4 infected in african green monkey Vero cells assessed as inhibition of virus-induced cytopathicity; type: functional, organism-based; summary of the method: as §1
L1210 = experiment: Cytostatic activity against mouse L1210 cells after 48 hrs by MTT assay; type: functional, cell-based; conditions: L1210, 48 h
Coxsackievirus B4 [7] = experiment: Antiviral activity against Coxsackievirus B4 infected in human HeLa cells assessed as inhibition of virus-induced cytopathicity; type: functional, organism-based; summary of the method: as §1
SW-620 = experiment: Cytostatic activity against human SW620 cells after 72 hrs by MTT assay; type: functional, cell-based; conditions: SW-620, 72 h; summary of the method: as §2
[8] = system: Human immunodeficiency virus 2; experiment: Antiviral activity against HIV2 ROD infected in human CEM cells assessed as inhibition of virus-induced cytopathicity; type: functional, organism-based; conditions: CCRF-CEM
[9] = Cytostatic activity against human Molt4/C8 cells after 72 hrs by MTT assay; type: functional, cell-based; conditions: MOLT-4, 72 h
Human respirovirus 3 = experiment: Antiviral activity against Parainfluenza-3 virus infected in african green monkey Vero cells assessed as inhibition of virus-induced cytopathicity; type: functional, organism-based; summary of the method: as §1
[10] = Cytostatic activity against human WI38 cells after 72 hrs by MTT assay; type: ADME, cell-based; conditions: WI-38, 72 h; summary of the method: as §2

For `COC(=O)[C@H](C)NP(=O)(OCCCNC(=O)C(C)c1ccc(CC(C)C)cc1)Oc1ccc(Cl)cc1` (stereo not given in full), which Activity (Sindbis virus) is on record?
The Activity was “inactive”.

And the Activity (Human alphaherpesvirus 1)?
Its Activity is “inactive”.

What about the Activity [1] of the same compound?
Its Activity is “inactive”.

What about the IC50 (CCRF-CEM) of the same compound?
The IC50 was 90 µM.

What about the Activity (Human alphaherpesvirus 3) of the same compound?
Its Activity is “inactive”.

And the IC50 (MCF7)?
The IC50 was 14 µM.

What about the Activity (Punta Toro virus) of the same compound?
Its Activity is “inactive”.

What about the Activity (Cytomegalovirus) of the same compound?
Its Activity is “inactive”.

What about the Activity (Human alphaherpesvirus 2) of the same compound?
The Activity was “inactive”.

What about the Activity (Vaccinia virus) of the same compound?
Its Activity is “inactive”.

What about the IC50 (MIA PaCa-2) of the same compound?
Its IC50 is 13 µM.

What about the Activity [2] of the same compound?
The Activity was “inactive”.

And the Activity [3]?
Its Activity is “inactive”.

And the IC50 (HeLa)?
Its IC50 is 15 µM.

And the Activity [4]?
The Activity was “inactive”.

What about the Activity [5] of the same compound?
The Activity was “inactive”.

What about the IC50 (NCI-H460) of the same compound?
Its IC50 is 19 µM.

And the Activity (Coxsackievirus B4 [6])?
The Activity was “inactive”.

And the IC50 (L1210)?
Its IC50 is 64 µM.

And the Activity (Coxsackievirus B4 [7])?
Its Activity is “inactive”.

And the IC50 (SW-620)?
Its IC50 is 21 µM.

And the Activity [8]?
The Activity was “inactive”.

What about the IC50 [9] of the same compound?
Its IC50 is 48 µM.

And the Activity (Human respirovirus 3)?
The Activity was “inactive”.

What about the IC50 [10] of the same compound?
The IC50 was 21 µM.

From ChEMBL document CHEMBL1152859, “The novel phosphoramidate derivatives of NSAID 3-hydroxypropylamides: synthesis, cytostatic and antiviral activity evaluations” (Eur J Med Chem, 2009)
